Compound activity (PubChem BioAssay)
Tn6 DDE FP: disrupts Tn6 cyclic peptide binding to fibrin D-Dimer-E complex. P02675. inhibition, % at 8.3 µM. Fibrin DD(E) TRITC-Tn6 fluorescence polarization displacement. actives 0.21% (n = 370,000);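 active means inhibition above a per-campaign cutoff: mean of compounds within control limits plus 3 SD, cut at about 15% in these data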
Tn7 DDE FP: disrupts Tn7 cyclic peptide binding to fibrin D-Dimer-E complex | FP displacement of FITC-Tn7 peptide from fibrin DD(E); 0% = median of compound wells per plate | inhibition, % at 8.3 µM | actives 0.13% (n = 370,000) | AID 720508;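 active means inhibition above the mean of compounds falling within the control limits plus 3 SD of them, cut at about 14% in these data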
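Measure: % inhibition scaled between sample-field median and high-control FP; Test system: human fibrin DD(E); Quantity: 2 µM final DD(E) protein; Doses: one dose, 8.3 µM nominal; Schedule: compound with protein 10 min, then 3 h after probe, room temperature; Detection: fluorescence polarization; Medium: Tris buffer with calcium and detergent, pH 7.8.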
CAL PDZ FP-1: inhibitors of human CAL PDZ peptide binding. inhibition, % at 20 µM. purified CAL PDZ, TMR-peptide fluorescence polarization, 1 h. Q9HD26. actives 0.02% (n = 330,000). AID 504414;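 active means highest replicate inhibition of at least 40%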
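Material: tagged CAL PDZ protein CerCALP, purified; buffer or medium: sodium phosphate/NaCl buffer pH 7.4 with TCEP, IgG, Thesit; also added: fluorescent TMR peptide probe; schedule: 1 h incubation at room temperature before polarization reading; technique: fluorescence polarization from S- and P-plane intensities, G-factor corrected; control set: unlabelled peptide and DMSO controls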
ARNT-TACC3 inh: disruptors of human ARNT/TACC3 interaction | Q9Y6A5 | AlphaScreen His-ARNT PAS-B/GST-TACC3 binding, luminescence; TACC3 fragment carries E629A point mutation | inhibition, % at 9.99 µM | actives 0.66% (n = 390,000) | AID 623870;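 active means mean inhibition of replicates at least 50% and at least half of replicates each reaching 50%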
GRK2 inh: human GRK2 inhibition via aptamer displacement; P25098; actives 0.59% (n = 330,000); inhibition of aptamer binding, % at 10 µM; bead flow cytometry, FAM-aptamer displacement from GRK2;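 active means inhibition of aptamer binding above 40%, roughly 3 SD of noise, on plates passing a quality check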;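 further: median bead fluorescence of bound FAM aptamer so fluorescent compounds give negative values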
Target sequence (P25098 whole entry, looked up): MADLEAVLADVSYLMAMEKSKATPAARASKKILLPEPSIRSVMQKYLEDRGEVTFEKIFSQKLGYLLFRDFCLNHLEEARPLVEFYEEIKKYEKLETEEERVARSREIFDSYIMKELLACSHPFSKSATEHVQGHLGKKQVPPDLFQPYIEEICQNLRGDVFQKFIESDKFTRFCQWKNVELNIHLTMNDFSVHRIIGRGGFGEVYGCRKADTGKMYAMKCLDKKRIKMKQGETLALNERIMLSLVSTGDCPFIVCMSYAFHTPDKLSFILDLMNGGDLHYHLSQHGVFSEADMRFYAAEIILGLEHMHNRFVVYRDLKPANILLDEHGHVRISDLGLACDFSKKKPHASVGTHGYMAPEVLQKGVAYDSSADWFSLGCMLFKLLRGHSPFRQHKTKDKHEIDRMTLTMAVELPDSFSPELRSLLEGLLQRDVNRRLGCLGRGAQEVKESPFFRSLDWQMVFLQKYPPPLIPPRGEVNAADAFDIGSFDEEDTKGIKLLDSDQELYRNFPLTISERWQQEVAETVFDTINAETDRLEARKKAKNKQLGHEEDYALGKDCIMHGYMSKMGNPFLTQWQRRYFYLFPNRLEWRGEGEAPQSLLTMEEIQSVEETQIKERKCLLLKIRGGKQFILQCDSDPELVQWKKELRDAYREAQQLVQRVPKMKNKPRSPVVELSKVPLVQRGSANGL
CAL PDZ FP-2: CAL PDZ (human) peptide binding inhibition; Q9HD26; purified CAL PDZ, TMR-peptide fluorescence polarization, 1 h; inhibition, % at 24.9 µM; actives 0.92% (n = 300,000); AID 602252;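 active means mean inhibition of at least 30% with at least half of replicates also reaching 30%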
Tn6 DDE ctr: counter-screen hit for Tn6 peptide-fibrin DD(E) binding disruption; shares compounds with Tn6 DDE FP; TRITC-Tn6 fluorescence polarization displacement; 0% = median of compound wells, not DMSO; inhibition, % at 8.3 µM; actives 2% (n = 680); AID 720621;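 active means inhibition above the mean of test compounds lying between the control limits plus 3 SD of those, cut at about 14% in these data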
Tn6 DDE conf: confirmation of inhibitors of Tn6 binding to human fibrin DD(E); AID 720631; FP displacement of TRITC-Tn6 peptide from DD(E); 0% = per-plate median of test wells; inhibition, % at 8.3 µM; shares compounds with Tn6 DDE FP; actives 10% (n = 680);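 active means inhibition above the mean of compounds lying within the control limits plus 3 SD, cut at about 16% in these data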
Large screens that a line does not name were inactive (follow-up assays come after a bar, where shown). An excerpt weighted towards active compounds, which were near 1.8% of everything screened.

Cc1cccc(NC(=O)NCc2ccc3c(c2)OCO3)c1	none
CCCCC1CC(CSC(=N)N)OC1=O (stereo not drawn)	Tn6 DDE FP 17.9 | Tn6 DDE ctr inactive | Tn6 DDE conf inactive
CCOc1ccc(C(=O)Nc2cc(-c3nc4ccccc4[nH]3)ccc2Cl)cc1[N+](=O)[O-]	Tn6 DDE FP 25 | Tn6 DDE ctr inactive | Tn6 DDE conf inactive
Cc1ccccc1C(C(=O)NCc1ccco1)N(CC1CCCO1)C(=O)Cn1nnc2ccccc21 (stereo not drawn)	Tn6 DDE FP 19.2 (no result: CAL PDZ FP-2) | Tn6 DDE ctr inactive | Tn6 DDE conf inactive
COc1ccc2c(CC#N)c[nH]c2c1	Tn6 DDE FP 16 | Tn6 DDE ctr inactive | Tn6 DDE conf inactive
Cc1ccc(-c2csc3ncnc(N4CCN(c5ccccc5O)CC4)c23)cc1	Tn6 DDE FP 16 (no result: CAL PDZ FP-2) | Tn6 DDE ctr inactive | Tn6 DDE conf inactive
CCCNC(=O)C[C@H]1CC[C@@H]2[C@H](COC[C@@H](O)CN2Cc2cccc(F)c2)O1	none (no result: Tn6 DDE FP, Tn7 DDE FP, CAL PDZ FP-1, GRK2 inh, CAL PDZ FP-2)
O=[n+]1c2c(n([O-])c3cc(F)c(N4CCCC4)cc31)CCC2	Tn6 DDE FP 16 | Tn6 DDE ctr inactive | Tn6 DDE conf 17
CN1CCN(C(=O)C[C@H]2C=C[C@@H](NC(=O)c3ccc4c(c3)OCO4)[C@H](CO)O2)CC1	none (no result: Tn6 DDE FP, Tn7 DDE FP, CAL PDZ FP-1, GRK2 inh, CAL PDZ FP-2)
CN1/C(=C\C=C2/SC(=S)NC2=O)C(C)(C)c2ccccc21	Tn6 DDE FP 70.2 | Tn6 DDE ctr inactive | Tn6 DDE conf 57.4
COc1ccccc1-c1ccc2c(c1)[C@@H]1[C@@H](CCN1C(=O)C1CCOCC1)[C@@H](CO)N2	none (no result: Tn6 DDE FP, Tn7 DDE FP, CAL PDZ FP-1, GRK2 inh, CAL PDZ FP-2)
O=C(CCS(=O)(=O)c1ccc(Cl)cc1)N1CCN(c2ccc(F)cc2)CC1	Tn6 DDE FP 18.4 (no result: CAL PDZ FP-2) | Tn6 DDE ctr inactive | Tn6 DDE conf inactive
Cc1ccc(S(=O)(=O)N(C)C[C@@H]2OCCCC[C@H](C)Oc3ccc(NS(=O)(=O)c4ccc(Cl)cc4)cc3C(=O)N([C@@H](C)CO)C[C@@H]2C)cc1	none (no result: Tn6 DDE FP, Tn7 DDE FP, CAL PDZ FP-1, GRK2 inh, CAL PDZ FP-2)
C#CCNC(=O)C[C@H]1C[C@@]2(C(=O)OC)C(=C[C@H](C(C)(C)C)O[C@@H]2C)N(Cc2ccc(Cl)cc2Cl)C1=O	none (no result: CAL PDZ FP-1, ARNT-TACC3 inh, GRK2 inh, CAL PDZ FP-2)
CC1=CN2C(=N)/C(=C/c3ccc([N+](=O)[O-])o3)C(=O)N=C2S1	Tn6 DDE FP 20.1 | Tn6 DDE ctr inactive | Tn6 DDE conf inactive
Cc1ccccc1NC(=O)c1ccccc1NC(=O)c1ccco1	Tn6 DDE FP 16 | Tn6 DDE ctr inactive | Tn6 DDE conf inactive
COc1ccccc1N(CC(=O)N1CCOCC1)S(C)(=O)=O	none
CCNC(=O)C[C@@H]1CC[C@@H]2[C@@H](COc3ccc(NC(=O)Nc4ccccc4Cl)cc3C(=O)N2C)O1	none (no result: Tn6 DDE FP, Tn7 DDE FP, CAL PDZ FP-1, GRK2 inh, CAL PDZ FP-2)
Cc1ccc(S(=O)(=O)N(C)C[C@H]2OCCCC[C@@H](C)Oc3ccc(NC(=O)NC(C)C)cc3C(=O)N([C@H](C)CO)C[C@@H]2C)cc1	none (no result: Tn6 DDE FP, Tn7 DDE FP, CAL PDZ FP-1, GRK2 inh, CAL PDZ FP-2)
CC1(C)N=C(N)N=C(N)N1c1cccc(C#N)c1	Tn6 DDE FP 16 (no result: GRK2 inh) | Tn6 DDE ctr inactive | Tn6 DDE conf inactive
COC(=O)/C(C(C)=O)=C(\C=C\N(C)C)N(C)C	none
CCOC(=O)c1c(C)[nH]c(O)c1C=Nc1ccc(Cl)cc1	Tn6 DDE FP 31.8 | Tn6 DDE ctr inactive | Tn6 DDE conf inactive
CN(C)S(=O)(=O)c1cccc(C(=O)N/N=C\c2ccnc3ccccc23)c1	none (no result: CAL PDZ FP-1, ARNT-TACC3 inh, GRK2 inh, CAL PDZ FP-2)
CC1CN(C(=O)c2ccc(COc3ccccc3Br)o2)CC(C)O1 (stereo not drawn)	Tn6 DDE FP 21.3 (no result: ARNT-TACC3 inh) | Tn6 DDE ctr inactive | Tn6 DDE conf inactive
Cc1cccc(NC(=S)NCc2ccc3c(c2)cc(C)n3C)c1C	Tn6 DDE FP 23.2 (no result: CAL PDZ FP-2) | Tn6 DDE ctr inactive | Tn6 DDE conf inactive
O=C(C[C@H]1CC[C@@H]2[C@H](COC[C@H](O)CN2Cc2ccc(C(F)(F)F)cc2)O1)NCCc1ccccc1	none (no result: Tn6 DDE FP, Tn7 DDE FP, CAL PDZ FP-1, GRK2 inh, CAL PDZ FP-2)
COc1cc(CC(=O)OCC(=O)NC2CCCCC2C)cc(OC)c1OC (stereo not drawn)	Tn6 DDE FP 25.6 | Tn6 DDE ctr inactive | Tn6 DDE conf inactive
C[C@@H]1CCCCO[C@@H](CN(C)C(=O)c2ccccc2)[C@H](C)CN([C@H](C)CO)C(=O)c2cc(NS(=O)(=O)c3cn(C)cn3)ccc2O1	none (no result: Tn6 DDE FP, Tn7 DDE FP, CAL PDZ FP-1, GRK2 inh, CAL PDZ FP-2)
COc1ccc(NC(=O)N(C)C[C@H]2Oc3c(NS(=O)(=O)c4ccc(Cl)cc4)cccc3C(=O)N([C@@H](C)CO)C[C@@H]2C)cc1	none (no result: Tn6 DDE FP, Tn7 DDE FP, CAL PDZ FP-1, GRK2 inh, CAL PDZ FP-2)
